Experimental data from ChEMBL document CHEMBL1141501, “Identification of a potent new chemotype for the selective inhibition of PDE4” (Bioorg Med Chem Lett, 2008).
Calls of active or inactive are those of the source. No cut-off for these calls is given here.

Legend:
Phosphodiesterase 4 = Phosphodiesterase 4 (Homo sapiens, UniProt P27815+Q08499+Q07343+Q08493); assay: Inhibition of human PDE4A1A by IMAP technology; type: protein assay
Method in brief: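 Human PDE4A1A at 0.05 ng/μl final, in 10 mM Tris pH 7.2 with 0.1% BSA, 10 mM MgCl2, 1 mM DTT and 0.05% NaN3. Compound pin-transferred, then 5 min at RT before adding 100 nM cAMP (final). After 40 min at RT, IMAP binding reagent was added and incubated 1–4 h at RT.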

[1] = biological target: Dual specificity calcium/calmodulin-dependent 3',5'-cyclic nucleotide phosphodiesterase 1A (Homo sapiens, UniProt P54750); assay: Inhibition of PDE1A
[2] = biological target: cGMP-inhibited 3',5'-cyclic phosphodiesterase 3A (Homo sapiens, UniProt Q14432); assay: Inhibition of PDE3A
[3] = biological target: High affinity 3',5'-cyclic-AMP phosphodiesterase 7A (Homo sapiens) (UniProt Q13946); assay: Inhibition of PDE7A
[4] = biological target: Dual specificity calcium/calmodulin-dependent 3',5'-cyclic nucleotide phosphodiesterase 1B (Homo sapiens, UniProt Q01064); assay: Inhibition of PDE1B
[5] = biological target: 3',5'-cyclic-AMP phosphodiesterase 7B (Homo sapiens) (UniProt Q9NP56); assay: Inhibition of PDE7B
[6] = biological target: High affinity cGMP-specific 3',5'-cyclic phosphodiesterase 9A (Homo sapiens) (UniProt O76083); assay: Inhibition of PDE9A
[7] = biological target: cAMP and cAMP-inhibited cGMP 3',5'-cyclic phosphodiesterase 10A (Homo sapiens, UniProt Q9Y233); assay: Inhibition of PDE10A
[8] = biological target: cGMP-specific 3',5'-cyclic phosphodiesterase (Homo sapiens, UniProt O76074)
[9] = biological target: Dual 3',5'-cyclic-AMP and -GMP phosphodiesterase 11A (Homo sapiens, UniProt Q9HCR9)

Sequence of cGMP-inhibited 3',5'-cyclic phosphodiesterase 3A (Q14432 whole entry): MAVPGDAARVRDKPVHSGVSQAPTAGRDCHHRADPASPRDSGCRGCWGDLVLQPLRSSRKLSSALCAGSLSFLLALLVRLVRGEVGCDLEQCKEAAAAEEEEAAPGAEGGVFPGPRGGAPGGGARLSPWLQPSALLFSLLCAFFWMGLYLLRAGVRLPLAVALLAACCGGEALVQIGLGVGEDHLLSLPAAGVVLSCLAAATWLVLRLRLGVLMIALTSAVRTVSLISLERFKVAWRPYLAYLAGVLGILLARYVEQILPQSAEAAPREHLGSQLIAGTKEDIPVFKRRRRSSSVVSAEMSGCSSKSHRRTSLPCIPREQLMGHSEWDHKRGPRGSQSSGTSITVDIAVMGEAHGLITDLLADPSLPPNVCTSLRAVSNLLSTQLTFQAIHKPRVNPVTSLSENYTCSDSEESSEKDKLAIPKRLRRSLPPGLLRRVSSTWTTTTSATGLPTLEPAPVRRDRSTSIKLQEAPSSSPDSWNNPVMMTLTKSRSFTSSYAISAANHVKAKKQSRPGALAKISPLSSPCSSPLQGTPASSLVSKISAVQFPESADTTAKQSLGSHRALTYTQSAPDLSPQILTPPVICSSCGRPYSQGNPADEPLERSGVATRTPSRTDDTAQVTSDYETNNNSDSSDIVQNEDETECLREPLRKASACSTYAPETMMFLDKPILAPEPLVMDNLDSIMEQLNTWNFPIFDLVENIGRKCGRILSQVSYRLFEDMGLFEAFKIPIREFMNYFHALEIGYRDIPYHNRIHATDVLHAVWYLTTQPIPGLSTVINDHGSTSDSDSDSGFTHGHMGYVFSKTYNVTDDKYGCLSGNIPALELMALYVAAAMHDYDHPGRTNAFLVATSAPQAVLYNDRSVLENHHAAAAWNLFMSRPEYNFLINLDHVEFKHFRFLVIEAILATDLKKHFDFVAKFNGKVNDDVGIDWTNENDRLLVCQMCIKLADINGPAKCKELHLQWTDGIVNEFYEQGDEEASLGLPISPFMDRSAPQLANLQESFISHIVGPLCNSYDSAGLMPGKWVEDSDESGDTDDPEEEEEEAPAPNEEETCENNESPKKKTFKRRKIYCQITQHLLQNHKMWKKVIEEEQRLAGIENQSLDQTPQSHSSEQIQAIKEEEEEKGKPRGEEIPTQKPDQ
Sequence of High affinity 3',5'-cyclic-AMP phosphodiesterase 7A (Homo sapiens) (Q13946 whole entry): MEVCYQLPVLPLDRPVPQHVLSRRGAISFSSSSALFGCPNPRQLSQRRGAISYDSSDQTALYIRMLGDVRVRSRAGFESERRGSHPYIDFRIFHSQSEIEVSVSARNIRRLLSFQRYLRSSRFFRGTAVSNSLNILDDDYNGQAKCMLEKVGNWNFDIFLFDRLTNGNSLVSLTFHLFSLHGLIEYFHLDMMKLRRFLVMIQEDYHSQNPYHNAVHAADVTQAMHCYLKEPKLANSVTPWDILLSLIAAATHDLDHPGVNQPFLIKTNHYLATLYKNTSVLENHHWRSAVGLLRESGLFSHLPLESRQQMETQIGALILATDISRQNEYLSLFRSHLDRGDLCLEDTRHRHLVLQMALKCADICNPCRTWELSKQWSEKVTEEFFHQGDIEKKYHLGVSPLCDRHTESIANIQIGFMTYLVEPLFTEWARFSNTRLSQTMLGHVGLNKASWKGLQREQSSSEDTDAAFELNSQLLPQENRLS
Sequence of Dual specificity calcium/calmodulin-dependent 3',5'-cyclic nucleotide phosphodiesterase 1B (Q01064 whole entry): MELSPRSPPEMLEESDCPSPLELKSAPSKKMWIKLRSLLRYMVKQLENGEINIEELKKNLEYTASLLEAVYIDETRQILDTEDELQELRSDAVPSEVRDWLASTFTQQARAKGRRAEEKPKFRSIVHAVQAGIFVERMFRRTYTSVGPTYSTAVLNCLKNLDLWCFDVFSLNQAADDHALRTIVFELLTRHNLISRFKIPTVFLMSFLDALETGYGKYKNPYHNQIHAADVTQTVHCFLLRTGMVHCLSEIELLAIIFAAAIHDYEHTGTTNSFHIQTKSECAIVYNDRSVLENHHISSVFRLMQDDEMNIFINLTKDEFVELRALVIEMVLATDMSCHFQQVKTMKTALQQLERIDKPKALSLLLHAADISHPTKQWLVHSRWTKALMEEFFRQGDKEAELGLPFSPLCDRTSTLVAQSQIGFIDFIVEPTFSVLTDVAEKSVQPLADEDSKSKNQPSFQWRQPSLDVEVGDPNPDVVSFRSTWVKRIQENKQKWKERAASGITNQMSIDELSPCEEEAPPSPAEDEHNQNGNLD
Sequence of 3',5'-cyclic-AMP phosphodiesterase 7B (Homo sapiens) (Q9NP56 whole entry): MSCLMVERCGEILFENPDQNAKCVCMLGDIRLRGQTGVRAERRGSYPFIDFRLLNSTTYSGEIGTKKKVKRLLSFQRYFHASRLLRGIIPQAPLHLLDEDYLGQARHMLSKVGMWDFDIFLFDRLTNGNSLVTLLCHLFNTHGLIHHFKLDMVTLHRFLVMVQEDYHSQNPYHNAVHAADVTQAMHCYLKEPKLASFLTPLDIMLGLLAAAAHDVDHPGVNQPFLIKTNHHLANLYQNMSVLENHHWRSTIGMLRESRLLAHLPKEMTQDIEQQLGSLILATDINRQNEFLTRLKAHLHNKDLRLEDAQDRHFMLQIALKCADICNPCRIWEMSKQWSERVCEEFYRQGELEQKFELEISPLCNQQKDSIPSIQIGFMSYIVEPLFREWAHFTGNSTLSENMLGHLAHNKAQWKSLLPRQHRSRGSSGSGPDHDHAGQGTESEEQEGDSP
Sequence of Dual specificity calcium/calmodulin-dependent 3',5'-cyclic nucleotide phosphodiesterase 1A (P54750 whole entry): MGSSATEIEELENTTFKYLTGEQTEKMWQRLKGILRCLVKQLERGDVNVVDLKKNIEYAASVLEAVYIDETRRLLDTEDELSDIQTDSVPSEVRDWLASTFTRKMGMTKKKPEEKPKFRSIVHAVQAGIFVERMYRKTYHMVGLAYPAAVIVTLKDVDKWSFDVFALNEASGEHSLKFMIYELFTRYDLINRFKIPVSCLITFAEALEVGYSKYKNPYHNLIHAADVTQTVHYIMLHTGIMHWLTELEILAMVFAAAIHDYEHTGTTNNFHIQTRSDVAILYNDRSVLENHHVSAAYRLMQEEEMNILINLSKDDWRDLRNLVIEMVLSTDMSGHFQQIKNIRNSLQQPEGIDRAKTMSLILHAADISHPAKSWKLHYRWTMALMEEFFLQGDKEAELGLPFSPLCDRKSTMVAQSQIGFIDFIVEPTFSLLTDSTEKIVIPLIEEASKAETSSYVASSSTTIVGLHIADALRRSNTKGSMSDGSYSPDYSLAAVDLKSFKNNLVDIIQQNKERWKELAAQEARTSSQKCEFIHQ
Sequence of High affinity cGMP-specific 3',5'-cyclic phosphodiesterase 9A (Homo sapiens) (O76083 whole entry): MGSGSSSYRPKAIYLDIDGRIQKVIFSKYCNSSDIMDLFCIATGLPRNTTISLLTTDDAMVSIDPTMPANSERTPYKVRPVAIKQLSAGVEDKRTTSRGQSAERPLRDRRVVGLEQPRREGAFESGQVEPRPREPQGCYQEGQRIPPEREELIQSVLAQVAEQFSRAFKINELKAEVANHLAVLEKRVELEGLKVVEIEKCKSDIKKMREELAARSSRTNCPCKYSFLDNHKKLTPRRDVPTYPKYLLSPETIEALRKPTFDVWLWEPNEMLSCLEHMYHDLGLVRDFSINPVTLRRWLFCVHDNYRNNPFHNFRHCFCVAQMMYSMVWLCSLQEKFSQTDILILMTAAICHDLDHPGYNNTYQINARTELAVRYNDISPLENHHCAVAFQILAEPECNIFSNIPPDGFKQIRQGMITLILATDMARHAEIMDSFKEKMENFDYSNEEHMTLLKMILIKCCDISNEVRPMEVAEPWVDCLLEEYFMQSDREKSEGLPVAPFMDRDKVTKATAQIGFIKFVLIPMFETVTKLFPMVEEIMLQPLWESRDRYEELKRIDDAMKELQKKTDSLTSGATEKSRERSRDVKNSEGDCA
Sequence of cAMP and cAMP-inhibited cGMP 3',5'-cyclic phosphodiesterase 10A (Q9Y233 whole entry): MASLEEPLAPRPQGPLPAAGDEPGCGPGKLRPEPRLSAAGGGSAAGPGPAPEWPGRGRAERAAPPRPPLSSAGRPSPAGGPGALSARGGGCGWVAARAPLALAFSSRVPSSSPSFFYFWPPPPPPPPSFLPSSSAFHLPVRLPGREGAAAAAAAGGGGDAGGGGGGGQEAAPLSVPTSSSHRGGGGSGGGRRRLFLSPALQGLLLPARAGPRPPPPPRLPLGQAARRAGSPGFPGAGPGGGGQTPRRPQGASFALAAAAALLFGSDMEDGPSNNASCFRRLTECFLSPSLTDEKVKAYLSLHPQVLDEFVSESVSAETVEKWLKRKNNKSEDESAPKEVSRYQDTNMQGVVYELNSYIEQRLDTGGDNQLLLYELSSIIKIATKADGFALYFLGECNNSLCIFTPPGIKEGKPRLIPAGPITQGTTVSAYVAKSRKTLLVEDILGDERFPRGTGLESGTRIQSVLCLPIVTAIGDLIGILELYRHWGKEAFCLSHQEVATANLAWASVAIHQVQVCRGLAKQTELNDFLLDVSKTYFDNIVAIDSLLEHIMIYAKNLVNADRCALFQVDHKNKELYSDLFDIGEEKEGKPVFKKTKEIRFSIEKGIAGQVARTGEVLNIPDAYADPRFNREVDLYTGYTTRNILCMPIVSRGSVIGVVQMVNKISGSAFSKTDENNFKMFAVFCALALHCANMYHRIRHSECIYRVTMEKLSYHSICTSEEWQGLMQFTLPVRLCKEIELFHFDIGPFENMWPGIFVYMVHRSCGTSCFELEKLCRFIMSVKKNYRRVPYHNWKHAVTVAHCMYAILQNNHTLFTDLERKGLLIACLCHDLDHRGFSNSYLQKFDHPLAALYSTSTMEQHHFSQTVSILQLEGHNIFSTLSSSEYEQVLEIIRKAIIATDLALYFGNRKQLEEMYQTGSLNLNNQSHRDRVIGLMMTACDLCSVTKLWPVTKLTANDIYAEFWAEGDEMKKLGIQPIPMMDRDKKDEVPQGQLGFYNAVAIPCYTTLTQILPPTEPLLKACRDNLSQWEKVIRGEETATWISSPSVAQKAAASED

IC50 (Phosphodiesterase 4) [µM] | SMILES | other results
13.4 | COc1cccc(-c2nnc3n2N=C(c2ccccc2OC)CS3)c1 | 
14.1 | COc1ccc(-c2nnc3n2N=C(c2ccccc2OC)CS3)cc1 | 
> 20 | COc1ccccc1C1=Nn2c(nnc2-c2ccccc2O)SC1 | 
0.05 | COc1cc(OC)cc(-c2nnc3n2N=C(c2ccc(OC)c(OC)c2)CS3)c1 | 
> 20 | COc1cccc(-c2nnc3n2N=C(c2c(OC)cccc2OC)CS3)c1 | 
9.5 | COc1ccc(C2=Nn3c(nnc3-c3cc(OC)cc(OC)c3)SC2)cc1 | 
13.4 | CCOc1ccccc1-c1nnc2n1N=C(c1cc(OC)ccc1OC)CS2 | 
> 20 | COc1cccc(OC)c1C1=Nn2c(nnc2-c2ccccc2O)SC1 | 
8.9 | COc1ccc(-c2nnc3n2N=C(c2ccccc2OC)CS3)cc1OC | 
> 20 | COc1cc(OC)cc(-c2nnc3n2N=C(c2ccc(OC)cc2OC)CS3)c1 | 
14.1 | COc1ccccc1C1=Nn2c(nnc2-c2ccccc2C)SC1 | 
> 20 | COc1ccc(C2=Nn3c(nnc3-c3ccccc3C)SC2)c(OC)c1 | 
> 20 | COc1ccc(OC)c(-c2nnc3n2N=C(c2c(OC)cccc2OC)CS3)c1 | 
9 | COc1cccc(C2=Nn3c(nnc3-c3ccc(OC)c(OC)c3)SC2)c1 | 
8 | COc1cccc(C2=Nn3c(nnc3-c3cc(OC)ccc3OC)SC2)c1 | 
11.9 | COc1ccc(OC)c(C2=Nn3c(nnc3-c3cccc(OC)c3OC)SC2)c1 | 
 | COc1ccc(C2CNC(=O)C2)cc1OC1CCCC1 (configuration not stated) [ROLIPRAM] | IC50 [1]: > 50 µM; Activity [2]: inactive; Activity [3]: inactive; Activity [4]: inactive; Activity [5]: inactive; Activity [6]: inactive; Activity [7]: inactive
8.4 | COc1ccc(C2=Nn3c(nnc3-c3ccccc3O)SC2)cc1 | 
14.1 | COc1cccc(-c2nnc3n2N=C(c2ccc(OC)cc2OC)CS3)c1 | 
8.4 | COc1ccc(-c2nnc3n2N=C(c2cccc(OC)c2)CS3)cc1 | 
19.6 | COc1ccc(OC)c(-c2nnc3n2N=C(c2ccccc2OC)CS3)c1 | 
13.4 | COc1cccc(C2=Nn3c(nnc3-c3ccc(OC)cc3OC)SC2)c1 | 
> 20 | COc1ccc(C2=Nn3c(nnc3-c3cccc(OC)c3OC)SC2)cc1 | 
13.4 | COc1cccc(C2=Nn3c(nnc3-c3cc(OC)cc(OC)c3)SC2)c1 | 
> 20 | COc1ccc(C2=Nn3c(nnc3-c3ccc(OC)cc3OC)SC2)cc1 | 

IC50 (Phosphodiesterase 4) [µM] | SMILES | other results
19.6 | COc1cc(OC)cc(-c2nnc3n2N=C(c2c(OC)cccc2OC)CS3)c1 | 
14.1 | COc1cccc(C2=Nn3c(nnc3-c3ccccc3O)SC2)c1 | 
> 20 | COc1cccc(-c2nnc3n2N=C(c2c(OC)cccc2OC)CS3)c1OC | 
6.9 | COc1ccc(OC)c(C2=Nn3c(nnc3-c3ccc(OC)c(OC)c3)SC2)c1 | 
13.4 | COc1cc(OC)cc(-c2nnc3n2N=C(c2ccccc2OC)CS3)c1 | 
20 | COc1ccccc1C1=Nn2c(nnc2-c2ccccc2OC)SC1 | 
3.2 | COc1cccc(C2=Nn3c(nnc3-c3ccccc3C)SC2)c1 | 
12.6 | COc1cccc(C2=Nn3c(nnc3-c3cccc(OC)c3)SC2)c1 | 
> 20 | CCOc1ccccc1-c1nnc2n1N=C(c1ccc(OC)cc1OC)CS2 | 
> 20 | COc1ccc(C2=Nn3c(nnc3-c3cccc(OC)c3OC)SC2)c(OC)c1 | 
8.9 | COc1ccc(OC)c(C2=Nn3c(nnc3-c3ccccc3OC)SC2)c1 | 
19.7 | COc1ccc(-c2nnc3n2N=C(c2ccccc2OC)CS3)c(OC)c1 | 
0.126 | COc1cccc(-c2nnc3n2N=C(c2ccc(OC)c(OC)c2)CS3)c1 | 
> 20 | COc1ccc(C2=Nn3c(nnc3-c3ccccc3O)SC2)c(OC)c1 | 
> 20 | COc1cccc(C2=Nn3c(nnc3-c3cccc(OC)c3OC)SC2)c1 | 
5.3 | COc1ccc(-c2nnc3n2N=C(c2cc(OC)ccc2OC)CS3)c(OC)c1 | 
11.9 | COc1ccc(OC)c(C2=Nn3c(nnc3-c3cc(OC)ccc3OC)SC2)c1 | 
7.5 | COc1ccc(C2=Nn3c(nnc3-c3ccc(OC)c(OC)c3)SC2)cc1 | 
8.4 | COc1ccc(C2=Nn3c(nnc3-c3ccc(OC)cc3)SC2)cc1 | 
1.7 | COc1ccc(C2=Nn3c(nnc3-c3cc(OC)ccc3OC)SC2)cc1 | 
6.3 | COc1ccc(OC)c(C2=Nn3c(nnc3-c3ccccc3C)SC2)c1 | 
> 20 | COc1ccc(C2=Nn3c(nnc3-c3ccccc3OC)SC2)cc1 | 
> 20 | COc1ccc(OC)c(C2=Nn3c(nnc3-c3ccccc3O)SC2)c1 | 
4.5 | CCOc1ccccc1-c1nnc2n1N=C(c1ccc(OC)cc1)CS2 | 
12.7 | COc1cc(OC)cc(-c2nnc3n2N=C(c2cc(OC)ccc2OC)CS3)c1 | 

IC50 (Phosphodiesterase 4) [µM] | SMILES | other results
0.177 | COc1ccc(C2=Nn3c(nnc3-c3ccc(OC)c(OC)c3)SC2)cc1OC | 
> 20 | COc1ccccc1-c1nnc2n1N=C(c1c(OC)cccc1OC)CS2 | 
0.0889 | COc1ccc(-c2nnc3n2N=C(c2ccc(OC)c(OC)c2)CS3)cc1 | 
13.4 | COc1ccc(-c2nnc3n2N=C(c2ccc(OC)cc2OC)CS3)cc1 | 
11.2 | CCOc1ccccc1-c1nnc2n1N=C(c1cccc(OC)c1)CS2 | 
 | COc1ccc(C2=Nn3c(nnc3-c3ccccc3OC)SC2)cc1OC | IC50 [1]: > 50 µM; IC50 [2]: > 50 µM; Activity [3]: inactive; IC50 [4]: > 50 µM; Activity [5]: inactive; Activity [6]: inactive; IC50 [8]: > 50 µM; IC50 [7]: > 50 µM; IC50 [9]: > 50 µM
10.1 | COc1ccc(-c2nnc3n2N=C(c2cc(OC)ccc2OC)CS3)cc1 | 
15 | COc1ccc(C2=Nn3c(nnc3-c3ccccc3OC)SC2)c(OC)c1 | 
12.6 | COc1ccc(C2=Nn3c(nnc3-c3cccc(OC)c3)SC2)cc1 | 
0.079 | COc1ccc(-c2nnc3n2N=C(c2ccc(OC)c(OC)c2)CS3)c(OC)c1 | 
19.7 | COc1ccc(-c2nnc3n2N=C(c2c(OC)cccc2OC)CS3)cc1 | 
> 20 | COc1ccc(-c2nnc3n2N=C(c2c(OC)cccc2OC)CS3)c(OC)c1 | 
> 20 | CCOc1ccccc1-c1nnc2n1N=C(c1c(OC)cccc1OC)CS2 | 
14.1 | COc1ccc(-c2nnc3n2N=C(c2c(OC)cccc2OC)CS3)cc1OC | 
7.5 | COc1ccc(C2=Nn3c(nnc3-c3cc(OC)ccc3OC)SC2)c(OC)c1 | 
12.6 | COc1cccc(-c2nnc3n2N=C(c2cc(OC)ccc2OC)CS3)c1 | 
12 | COc1cccc(C2=Nn3c(nnc3-c3ccccc3OC)SC2)c1 | 
6.7 | COc1ccc(C2=Nn3c(nnc3-c3ccc(OC)c(OC)c3)SC2)c(OC)c1 | 
12.5 | COc1ccc(C2=Nn3c(nnc3-c3ccccc3C)SC2)cc1 | 
> 20 | COc1ccccc1C1=Nn2c(nnc2-c2cccc(OC)c2OC)SC1 | 
14.1 | COc1cccc(OC)c1C1=Nn2c(nnc2-c2ccccc2C)SC1 | 
> 20 | COc1ccc(C2=Nn3c(nnc3-c3ccc(OC)cc3OC)SC2)c(OC)c1 | 
> 20 | CCOc1ccccc1-c1nnc2n1N=C(c1ccccc1OC)CS2 | 
